Screening data from PubChem BioAssay.
APJ agonist: agonists of human apelin receptor APJ, primary screen, CHO-K1 cells, PathHunter beta-arrestin, luminescence. activation, % at 20 µM. 0.11% of 330,000 active. 0% DMSO wells, 100% apelin. P35414;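 active = activation more than six SD over the plate average, tested at 20 µM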;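 note: 0% = DMSO alone and 100% = apelin-13 at 10 nM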
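system = engineered CHO-K1 APJ arrestin reporter cells | input = 1000 cells per well | timing = overnight seeding, 90 min compound at 25 °C, 1 h detection | measured by = enzyme-fragment complementation luminescence | read-out = beta-arrestin recruitment to APJ as agonist activity, luminescent signal | control set = negative DMSO alone, positive Apelin-13 at 10 nM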
CXCR6 inh: CXCR6 receptor inhibitors, primary screen, cell-based, beta-arrestin, luminescence, CHO-K1 PathHunter, 1536-well; C-X-C chemokine receptor type 6 (Homo sapiens), O00574; inhibition, % at 20 µM; 0.36% of 360,000 active; in the data active = inhibition above about 34%, passing the limit was not always enough;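 note: antagonist mode with CXCL16 agonist at 10 nM final; 0% = 10 nM CXCL16 with DMSO and 100% = unstimulated wells without agonist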
HTR2A ag: mouse Htr2a agonists via beta-arrestin recruitment, primary screen, cell-based, luminescence; 5-hydroxytryptamine receptor 2A (Mus musculus), P35363; CHO-K1 mHTR2A beta-arrestin complementation; percent of 30 µM serotonin response; activation, % at 7.6 µM; 0.66% of 360,000 active; AID 624169, 2012;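 active = activation above a run cutoff, the mean activation of all tested compounds plus 3 SD, cut at about 14% in these data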;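 note: 0% = plate median of compound wells and 100% = 30 µM serotonin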
Target sequence (P35363 whole entry, looked up): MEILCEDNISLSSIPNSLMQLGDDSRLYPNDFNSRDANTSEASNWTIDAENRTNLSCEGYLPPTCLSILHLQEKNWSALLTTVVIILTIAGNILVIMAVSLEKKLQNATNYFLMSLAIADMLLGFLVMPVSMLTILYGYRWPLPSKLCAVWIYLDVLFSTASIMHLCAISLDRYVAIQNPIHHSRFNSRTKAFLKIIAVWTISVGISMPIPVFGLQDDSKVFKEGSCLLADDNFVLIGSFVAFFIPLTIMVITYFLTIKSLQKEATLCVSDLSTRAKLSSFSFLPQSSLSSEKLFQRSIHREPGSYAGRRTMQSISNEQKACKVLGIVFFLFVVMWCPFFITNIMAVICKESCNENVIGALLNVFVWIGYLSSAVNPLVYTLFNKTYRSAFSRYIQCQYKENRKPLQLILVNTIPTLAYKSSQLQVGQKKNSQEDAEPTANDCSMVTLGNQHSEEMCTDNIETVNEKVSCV
EBI2 antag: EBI2 receptor antagonists, beta-arrestin recruitment, primary screen, cell-based, luminescence, 7a,25-OHC stimulation, uHTS | 7a,25-OHC stimulated | inhibition, % at 5 µM | G-protein coupled receptor 183 (Homo sapiens), P32249 | 0.81% of 360,000 active; in the data active = inhibition above about 38%;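 note: enzyme fragment complementation signal reports receptor beta-arrestin coupling in cells; 0% = agonist plus DMSO wells and 100% = wells without agonist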
CCR6 antagonist: CCR6 receptor antagonists, primary screen, cell-based, CHO-K1, luminescence, beta-arrestin, uHTS; 0.49% of 340,000 active; CHO-K1 CCR6 PathHunter beta-arrestin, CCL20-stimulated; AID 493098, 2011; inhibition, % at 20 µM; C-C chemokine receptor type 6 (Homo sapiens), P51684;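 active = compounds whose inhibition of the agonist-driven luminescence signal at 20 µM reaches about 50%, limit read from the data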;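 note: cells stimulated with CCL20 at 14 nM final; plate controls were DMSO with CCL20 for no effect and DMSO without agonist for full effect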
APJ antagonist: antagonists of human apelin receptor APJ, primary screen, CHO-K1 cells, beta-arrestin complementation, luminescence | 0.32% of 330,000 active | P35414 | AID 2521, 2010 | inhibition, % at 20 µM;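 active = inhibition above about 40% at 20 µM, limit read from the data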;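 note: cells challenged with 10 nM apelin-13 agonist together with compound; plate controls were apelin-13 plus DMSO wells for no effect and DMSO wells lacking apelin-13 for full effect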
OPRM1 ag: OPRM1 agonists via beta-arrestin recruitment, confirmation, counter-screen for mouse HTR2A agonist project, cell-based, luminescence, single concentration; activation, % at 9.3 µM; U2OS OPRM1 beta-arrestin PathHunter; DMSO 0%, DAMGO 9.3 µM 100%; shares compounds with HTR2A ag; 5.3% of 2,300 active; AID 624380, 2012;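 active = mean activation above the mean of DMSO-only wells plus 3 SD, cut at about 0.5% in these data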
m5-HT2A ag conf: mouse HTR2A agonists, beta-arrestin recruitment, confirmation, cell-based, luminescence, CHO-K1 PathHunter, triplicate | shares compounds with HTR2A ag | DMSO 0%, 30 µM serotonin 100% | activation, % at 7.6 µM | 19% of 2,300 active | AID 624381, 2012;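 active = mean activation across triplicates above the hit threshold derived in the original primary screen, cut at about 15% in these data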
Numbers without * were called inactive; x = no result shown. In the library only some 2.1% were active in any assay of this set; here they are far more common.

SMILES	APJ agonist	CXCR6 inh	HTR2A ag	EBI2 antag	CCR6 antagonist	APJ antagonist	OPRM1 ag	m5-HT2A ag conf
Cc1cccc(NC(=S)NC(=O)c2cc(-c3ccccc3)nc3ccccc23)c1	-18	34	6	14	49	30	x	x
COc1ccc(NC(=O)CNc2cccc(S(=O)(=O)N3CCCCCC3)c2)c([N+](=O)[O-])c1	0	5	0	8	11	-15	x	x
CCN(C(=O)CSc1nc2ccccc2o1)C1CCS(=O)(=O)C1 (stereo unspecified)	0	-5	3	-7	3	17	x	x
COc1ccc(C(=O)N=C2SC3CS(=O)(=O)CC3N2c2ccc(C(C)=O)cc2)cc1 (stereo unspecified)	-1	-5	16*	-8	5	12	0	-5
C[C@@H]1CN([C@H](C)CO)S(=O)(=O)c2ccc(C#Cc3ccccc3F)cc2O[C@H]1CN(C)C(=O)c1ccc2c(c1)OCO2	x	8	20*	-36	x	x	0	32*
Cc1ccnc(NC(=O)c2cccc(NC(=O)CC3SC(N4CCCCC4)=NC3=O)c2)c1 (stereo unspecified)	2	-2	15*	-3	6	-42	0	-1
CC(C)c1ncc(S(=O)(=O)c2ccc(C(F)(F)F)cn2)c(N)n1	-1	-7	-7	-7	1	-10	x	x
O=C(c1cccc(C(=O)N(c2ccccn2)C2CCCCC2)c1)N(c1ccccn1)C1CCCCC1	-3	7	30*	4	16	-10	0	53*
OC(COCC1COc2ccccc2O1)CN1CCN(c2ccccc2F)CC1 (stereo unspecified)	-7	-5	15*	-7	17	12	0	36*
Cc1cc(SCC(=O)N/N=C/c2ccc(O)c(O)c2O)c(C)cc1Br	5	-8	4	-5	13	-30	x	x
CCCN1CCC(=NNc2ccc(S(=O)(=O)N3CCOCC3)cc2[N+](=O)[O-])CC1	5	3	17*	0	1	-6	0	1
COc1ccc(N2CCN(C(=O)c3ccc(C)cc3)CC2)c([N+](=O)[O-])c1	0	5	-2	19	6	14	x	x
O=S1(=O)CCC(NC(=S)N2CCCCC2)C1 (stereo unspecified)	5	-4	17*	-13	10	-7	-1	-3
O=C(c1ccco1)N1CCN(Cc2c(F)cccc2Cl)CC1	0	-7	10	-4	2	5	x	x
Cc1ccc(O)c(NC(=O)c2cc3nc4c(c(C(F)(F)F)n3n2)CCc2ccccc2-4)c1	-1	5	16*	11	1	3	0	9
Cc1ccc(NC(=O)CSc2nc3ccccc3c(=O)n2CCCN2CCCCC2)cc1Cl	0	6	30*	5	11	7	0	10
O=C(CCCOc1ccc(Br)cc1)Nc1nnc(C2CC2)s1	0	-5	-6	-7	-4	4	x	x
O=C(CCl)N1CCN(S(=O)(=O)c2ccc3ccccc3c2)CC1	2	-17	-1	-2	-10	-17	x	x
CCCc1ccc(C(=O)CN2C(=O)C(=O)N(C3CCCC3)C2=O)cc1	-2	3	18*	-7	-1	-1	1.3*	3
COC(=O)[C@H](CC(C)C)NC(=O)N1CCC(C)CC1	0	1	-4	-7	-3	-15	x	x
COc1cc(C(=O)N2CCC(N3CCCCCC3)CC2)cc(OC)c1OC	-3	1	15*	9	19	-31	0	7
COc1ccc(CN(Cc2cccnc2)S(=O)(=O)c2ccc(-n3cnnn3)c(OC)c2)cc1	-4	-5	2	4	3	12	x	x
O=C(c1ccccc1)N1CCN(Cc2ccc3c(c2)OCO3)CC1	-3	-1	-8	13	-2	7	x	x
C=C(C)CSc1nc2ncccc2[nH]1	-1	-2	22*	-15	15	6	-1	-3
Cc1cccc2sc(NNC(=O)c3ccc(S(=O)(=O)N4CC(C)CC(C)C4)cc3)nc12 (stereo unspecified)	17	7	15*	-8	3	-5	0	3
SMILES	APJ agonist	CXCR6 inh	HTR2A ag	EBI2 antag	CCR6 antagonist	APJ antagonist	OPRM1 ag	m5-HT2A ag conf
CC(=O)Nc1nc(C)cs1	-2	-1	16*	-2	-5	7	0	-1
CCOC(=O)c1ccc(NC(=O)c2ccccc2)cc1	3	-4	1	1	-3	-3	x	x
COc1ccc(-c2noc(Cn3cc(S(=O)(=O)N4CCCC4)ccc3=O)n2)cc1	0	-1	-6	-2	8	3	x	x
OCC[C@H]1C[C@@H](O)[C@H](O)[C@@]2(Cc3ccccc3CO2)O1	-2	1	15*	-6	2	-5	-1	0
COc1ccc2oc(C(=O)OCC(=O)N3CCCC(C)C3)c(C)c2c1 (stereo unspecified)	-3	-1	20*	-11	21	12	-1	-3
CCNc1nc(OC)nc(Oc2ccc(=O)n(-c3ccccc3)n2)n1	-2	-7	18*	-5	-1	11	-1	-3
Cc1ccc(C(=O)NCCNC(=O)CN2CCOCC2)cc1	-2	-11	15*	1	4	8	-1	-2
O=C(O)C1=CCCNC1	-5	-6	-2	0	-5	16	x	x
CC(C)C[C@H]1C(=O)N2CCC[C@H]2[C@]2(O)O[C@](NC(=O)[C@@H]3C=C4c5cccc6[nH]c(Br)c(c56)CC4N(C)C3)(C(C)C)C(=O)N12 (stereo partly specified)	5	4	41*	89*	11	0	0	127*
O=C(COc1ccc(F)cc1Br)NCC1(N2CCOCC2)CCCCC1	-3	0	-9	15	18	-9	x	x
O=C(O)C(O)C(O)C(O)C(O)C(=O)O (stereo unspecified) (tested in a mixture with another compound)	4	1	20*	-6	3	19	-1	4
Cc1cccc(N2C(=O)C3C4C=CC(C4)C3C2=O)c1 (stereo unspecified)	-1	-3	22*	7	-3	12	0	0
O=c1cc(CSc2ccc(Cl)cc2)nc(-c2ccccc2)[nH]1	-1	-9	2	-5	3	-4	x	x
OCCC1CN(Cc2cnn(-c3ccc(F)cc3)c2)CCN1Cc1ccsc1 (stereo unspecified)	-3	-10	-5	1	1	2	x	x
COc1ccc(-c2noc(CN(C(=O)c3ccc4c(c3)OCO4)C(C)C)n2)cc1OC	5	-5	16*	0	4	13	-1	-3
